From ChEMBL document CHEMBL1153967, “Discovery of substituted 4-anilino-2-arylpyrimidines as a new series of apoptosis inducers using a cell- and caspase-based high throughput screening assay. 2. Structure-activity relationships of the 2-aryl group” (Bioorg Med Chem Lett, 2009)
The source made the active and inactive calls. No cut-off for these calls is given here.

What was measured:
[1] = system: T47D; test: Induction of apoptosis in human T47D cells assessed as caspase activation after 48 hrs by HTS assay; format: functional, cell-based
Outline: (§1)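 Cell-based caspase-3 activation HTS read with a proprietary fluorescent caspase-3 substrate in T47D, HCT116 and SNU398 cells. Compounds applied for 48 h, highest level 10 µM. EC50 reported as mean ± SEM of three or more experiments.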

[2] = system: SNU-398; test: Induction of apoptosis in human SNU398 cells assessed as caspase activation after 48 hrs by HTS assay; format: functional, cell-based; settings: SNU-398, 48 h; outline: as §1
[3] = system: HCT-116; test: Induction of apoptosis in human HCT116 cells assessed as caspase activation after 48 hrs by HTS assay; format: functional, cell-based; settings: HCT-116, 48 h; outline: as §1
[4] = system: T47D; test: Growth inhibition of human T47D cells after 48 hrs; format: functional
Outline: (§2)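 96-well growth-inhibition (GI50) format, run in parallel in T47D breast, HCT116 colon and SNU398 hepatocellular carcinoma cells.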

[5] = system: SNU-398; test: Growth inhibition of human SNU398 cells after 48 hrs; format: functional; settings: SNU-398, 48 h; outline: as §2
[6] = system: HCT-116; test: Growth inhibition of human HCT116 cells after 48 hrs; format: functional; settings: HCT-116, 48 h; outline: as §2
[7] = Inhibition of tubulin polymerization up to 50 uM
[8] = system: T47D; test: Induction of apoptosis in human T47D cells assessed as accumulation at S phase at 0.05 uM after 24 hrs by flow cytometry analysis; format: functional
Outline: (§3)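 T47D cells treated at 0.05 µM for 24 h or 48 h at 37 °C alongside untreated controls. Cells stained with propidium iodide and analysed by flow cytometry. Percentages in sub-G1, G1, S and G2/M read from DNA-content histograms.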

[9] = system: T47D; test: Induction of apoptosis in human T47D cells assessed as accumulation at G1 phase at 0.05 uM after 48 hrs by flow cytometry analysis; format: functional; outline: as §3
[10] = system: T47D; test: Induction of apoptosis in human T47D cells assessed as accumulation at S phase at 0.05 uM after 48 hrs by flow cytometry analysis; format: functional; outline: as §3
[11] = system: T47D; test: Induction of apoptosis in human T47D cells assessed as accumulation at G2/M phase at 0.05 uM after 24 hrs by flow cytometry analysis; format: functional; outline: as §3
[12] = system: T47D; test: Induction of apoptosis in human T47D cells assessed as accumulation at G2/M phase at 0.05 uM after 48 hrs by flow cytometry analysis; format: functional; outline: as §3
[13] = system: T47D; test: Induction of apoptosis in human T47D cells assessed as accumulation at subG1 phase at 0.05 uM after 24 hrs by flow cytometry analysis; format: functional; outline: as §3
[14] = system: T47D; test: Induction of apoptosis in human T47D cells assessed as accumulation at subG1 phase at 0.05 uM after 48 hrs by flow cytometry analysis; format: functional; outline: as §3
[15] = Inhibition of tubulin polymerization
[16] = system: T47D; test: Induction of apoptosis in human T47D cells assessed as accumulation at G1 phase at 0.05 uM after 24 hrs by flow cytometry analysis; format: functional; outline: as §3

| Structure (SMILES) | EC50 [1] | EC50 [2] | EC50 [3] | also measured |
| --- | --- | --- | --- | --- |
| COc1cccc(Nc2nc(-c3ccccn3)ncc2OC)c1 | > 10000 nM | > 10 µM | > 10000 nM | – |
| COc1ccc(Cl)c(Nc2cc(C(F)(F)F)nc(-c3ccncc3)n2)c1 | 100 nM | – | 960 nM | – |
| FC(F)(F)c1cc(Nc2cccc(Cl)c2)nc(-c2cccnc2)n1 | > 10000 nM | > 10 µM | > 10000 nM | – |
| COc1ccc(OC)c(Nc2cc(-c3ccccn3)nc(-c3ccccn3)n2)c1 | 420 nM | 0.16 µM | 330 nM | GI50 [4]: 240 nM; GI50 [5]: 410 nM; GI50 [6]: 130 nM |
| Oc1ccc(Cl)c(Nc2cc(C(F)(F)F)nc(-c3cnccn3)n2)c1 | 560 nM | > 10 µM | > 10000 nM | – |
| COc1cccc(Nc2cc(C(F)(F)F)nc(C3CCCCN3)n2)c1 (stereo not drawn) | > 10000 nM | > 10 µM | > 10000 nM | – |
| COc1cc(Nc2cc(C(F)(F)F)nc(-c3cnccn3)n2)cc(OC)c1 | 130 nM | > 10 µM | > 10000 nM | – |
| Oc1ccc(Cl)c(Nc2cc(C(F)(F)F)nc(-c3cccnc3)n2)c1 | 230 nM | > 10 µM | > 10000 nM | – |
| Cc1ccc(C)c(Nc2cc(C(F)(F)F)nc(-c3ccncc3)n2)c1 | 120 nM | – | 610 nM | – |
| COc1ccc(OC)c(Nc2nc(-c3ccccn3)ncc2OC)c1 | > 10000 nM | > 10 µM | > 10000 nM | – |
| COc1ccc(Oc2ccccc2)cc1Nc1cc(C(F)(F)F)nc(-c2cccnc2)n1 | 1500 nM | 5 µM | 3300 nM | – |
| COc1cccc(Nc2cc(C(F)(F)F)nc(-c3cccnc3)n2)c1 | 340 nM | > 10 µM | > 10000 nM | GI50 [4]: 94 nM; Activity [7]: inactive; GI50 [5]: 6400 nM; GI50 [6]: > 10000 nM |
| FC(F)(F)c1cc(Nc2cccc(-c3ccccc3)c2)nc(-c2cccnc2)n1 | > 10000 nM | > 10 µM | > 10000 nM | – |
| COc1cc(Nc2cc(C(F)(F)F)nc(-c3ccncc3)n2)cc(OC)c1 | 34 nM | – | 240 nM | GI50 [4]: 36 nM; GI50 [5]: 270 nM; GI50 [6]: 270 nM |
| COc1ccc(C)cc1Nc1cc(C(F)(F)F)nc(-c2cccnc2)n1 | 96 nM | 0.13 µM | 130 nM | – |
| COc1ccc(N2CCCCC2)c(Nc2cc(C(F)(F)F)nc(-c3cccnc3)n2)c1 | > 10000 nM | > 10 µM | > 10000 nM | – |
| Cc1ccc(O)cc1Nc1cc(C(F)(F)F)nc(-c2ccncc2)n1 | 48 nM | – | 2000 nM | – |
| COc1ccc(Nc2cc(C(F)(F)F)nc(-c3cccnc3)n2)cc1 | > 10000 nM | > 10 µM | > 10000 nM | – |
| COc1ccc(OC)c(Nc2cc(C(F)(F)F)nc(-c3cccnc3)n2)c1 | 24 nM | 0.13 µM | 170 nM | Activity [8]: 6%; Activity [9]: 31%; Activity [10]: 7%; GI50 [4]: 95 nM; Activity [11]: 53%; Activity [12]: 43%; GI50 [5]: 68 nM; Activity [13]: 7%; Activity [14]: 19%; IC50 [15]: 500 nM; Activity [16]: 32%; GI50 [6]: 180 nM |

| Structure (SMILES) | EC50 [1] | EC50 [2] | EC50 [3] | also measured |
| --- | --- | --- | --- | --- |
| COc1ccc(Cl)c(Nc2cc(C(F)(F)F)nc(-c3cccnc3)n2)c1 | 140 nM | 0.82 µM | 930 nM | – |
| Oc1ccc(Cl)c(Nc2cc(C(F)(F)F)nc(-c3ccncc3)n2)c1 | 77 nM | – | 1100 nM | – |
| COc1cc(Nc2cc(C(F)(F)F)nc(-c3cccnc3)n2)cc(OC)c1 | 82 nM | 1.4 µM | 2900 nM | GI50 [4]: 61 nM; GI50 [5]: 1000 nM; GI50 [6]: 1300 nM |
| COc1ccc(Cl)cc1Nc1cc(C(F)(F)F)nc(-c2cccnc2)n1 | 360 nM | 0.44 µM | 610 nM | – |
| COc1cccc(Nc2cc(C(F)(F)F)nc(-c3ccccc3)n2)c1 | > 10000 nM | > 10 µM | > 10000 nM | – |
| Oc1cccc(Nc2cc(C(F)(F)F)nc(-c3ccncc3)n2)c1 | 680 nM | – | 3100 nM | – |
| Cc1ccc(O)cc1Nc1cc(C(F)(F)F)nc(-c2cnccn2)n1 | 190 nM | > 10 µM | > 10000 nM | – |
| COc1ccc(C)c(Nc2cc(C(F)(F)F)nc(-c3ccncc3)n2)c1 | 25 nM | – | 120 nM | – |
| COc1cccc(Nc2cc(C(F)(F)F)nc(-c3ccncc3)n2)c1 | 1300 nM | > 10 µM | > 10000 nM | – |
| COc1ccc(Cl)c(Nc2cc(C(F)(F)F)nc(-c3c(Cl)cncc3Cl)n2)c1 | > 10000 nM | > 10 µM | > 10000 nM | – |
| COc1ccc(OC)c(Nc2cc(C(F)(F)F)nc(-c3cnccn3)n2)c1 | 48 nM | 0.28 µM | 410 nM | – |
| Oc1cccc(Nc2cc(C(F)(F)F)nc(-c3cccnc3)n2)c1 | 970 nM | > 10 µM | > 10000 nM | – |
| COc1ccc(C)cc1Nc1cc(C(F)(F)F)nc(-c2ccncc2)n1 | 76 nM | – | 160 nM | – |
| COc1ccc(OC)c(Nc2cc(C(F)(F)F)nc(-c3ccccn3)n2)c1 | 18 nM | 0.11 µM | 190 nM | – |
| COc1ccc(Nc2cc(C(F)(F)F)nc(-c3ccncc3)n2)cc1 | > 10000 nM | > 10 µM | > 10000 nM | – |
| Cc1ccc(O)cc1Nc1cc(C(F)(F)F)nc(-c2cccnc2)n1 | 87 nM | 5.5 µM | > 10000 nM | – |
| COc1ccc(Cl)c(Nc2cc(C)nc(N3CCOCC3)n2)c1 | > 10000 nM | > 10 µM | > 10000 nM | – |
| COc1cccc(Nc2cc(C(F)(F)F)nc(-c3ccccn3)n2)c1 | 360 nM | 3.7 µM | 6000 nM | – |
